Shown are actives, neighbours in structure and some others; about 1.9% of the full set was active somewhere.
CaV13 ICDI inh: Primary screen for inhibitors of IQ motif and Ca2+-dependent inactivation inhibitor domain binding in CACNA1D, Förster resonance energy transfer in living cells, …; 340,000 compounds, 0.098% hits; inhibition, % at 12.3 µM; AID 743397; HEK cells, CFP/YFP FRET ICDI-IQ, plate reader, 10 min; percent FRET-ratio fall versus neutral wells;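 active = mean replicate inhibition of at least 30% and at least 1% of replicates passing that level; inconclusive = only one of the two criteria is met; inactive = neither criterion is met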;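 note: 0% = median of the neutral control wells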
LANA-H2B inh: blocks KSHV LANA binding to histone H2A/H2B; Q9QR71; cell-free LANA-H2A/H2B peptide, fluorescence polarization; inhibition, % (concentration not given with the values); 320,000 compounds, 0.6% hits; in the data active = inhibition mostly above about 10%, no sharp cut-off; inactive = mostly below about 6.7%
Target sequence (Q9QR71 whole entry, looked up): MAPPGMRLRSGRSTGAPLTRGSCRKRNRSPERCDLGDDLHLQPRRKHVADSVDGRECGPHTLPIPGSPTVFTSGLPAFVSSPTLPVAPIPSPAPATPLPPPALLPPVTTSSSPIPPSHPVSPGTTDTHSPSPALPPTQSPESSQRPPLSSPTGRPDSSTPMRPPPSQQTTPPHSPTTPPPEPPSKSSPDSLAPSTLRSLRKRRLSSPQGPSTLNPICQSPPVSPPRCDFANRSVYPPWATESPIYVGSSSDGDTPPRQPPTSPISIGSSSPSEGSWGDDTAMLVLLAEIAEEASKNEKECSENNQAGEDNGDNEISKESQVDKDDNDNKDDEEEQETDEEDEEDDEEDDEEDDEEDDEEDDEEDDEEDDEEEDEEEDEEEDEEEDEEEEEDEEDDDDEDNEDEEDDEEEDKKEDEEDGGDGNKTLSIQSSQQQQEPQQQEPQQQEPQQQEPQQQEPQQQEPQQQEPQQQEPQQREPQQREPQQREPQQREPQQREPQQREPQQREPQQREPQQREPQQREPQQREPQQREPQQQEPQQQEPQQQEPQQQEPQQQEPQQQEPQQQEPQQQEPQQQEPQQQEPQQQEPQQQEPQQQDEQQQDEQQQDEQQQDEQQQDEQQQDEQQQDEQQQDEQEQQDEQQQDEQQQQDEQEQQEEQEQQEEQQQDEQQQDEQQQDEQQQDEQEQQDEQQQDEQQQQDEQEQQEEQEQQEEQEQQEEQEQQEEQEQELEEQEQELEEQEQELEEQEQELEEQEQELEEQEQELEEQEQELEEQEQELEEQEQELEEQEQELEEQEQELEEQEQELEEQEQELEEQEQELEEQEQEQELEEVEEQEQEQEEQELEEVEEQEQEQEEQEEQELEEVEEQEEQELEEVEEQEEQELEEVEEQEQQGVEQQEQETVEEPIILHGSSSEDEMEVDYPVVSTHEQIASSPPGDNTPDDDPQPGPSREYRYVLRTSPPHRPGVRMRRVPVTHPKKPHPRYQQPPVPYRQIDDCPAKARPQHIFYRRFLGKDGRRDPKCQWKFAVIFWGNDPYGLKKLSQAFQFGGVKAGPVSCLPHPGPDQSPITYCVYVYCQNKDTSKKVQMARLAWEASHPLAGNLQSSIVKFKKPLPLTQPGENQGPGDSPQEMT
RanGTP-Impb inh: inhibitors of RanGTP-importin-beta interaction, primary screen, biochemical, FRET, CFP-Ran, YFP-importin-beta, homogeneous; cell-free CFP-Ran/YFP-importin-beta FRET ratio; inhibition, % (test concentration not listed); 300,000 compounds, 1.1% hits; AID 2216;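 active = more than half of the replicate wells show a fall in the fluorescence ratio signal beyond about 16%, limit read from the data, passing the limit was not always enough; inconclusive = exactly half of the replicate wells pass the set limit; inactive = fewer than half of replicates pass the limit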;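 note: 0% = DMSO wells and 100% = Ran loaded with GDP instead of GTP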
Runt-SMMHC FRET: Runt domain-CBFb-SMMHC interaction inhibition | 220,000 compounds, 0.74% hits | Cerulean-Runt/Venus-CBFb-SMMHC FRET ratio 530/480, 1 h | inhibition, % at 20 µM | Q01196+Q13951;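 active = mean inhibition across duplicate retests at 20 µM reaching about 50%, limit read from the data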;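 note: 0% = DMSO wells and 100% = wells with excess untagged CBFb-SMMHC; inhibitors lower the FRET ratio by blocking Runt binding to CBFb-SMMHC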
HDAC3 inh: human HDAC3 inhibition; inhibition, % at 8.3 µM; recombinant HDAC3, fluorogenic peptide/trypsin coupled, fluorescence; O15379; 320,000 compounds, 0.15% hits; in the data active = inhibition above about 26%, passing the limit was not always enough; inconclusive = no clear call, values can overlap the other calls
Runt-CBFb FRET: inhibitors of human RUNX1 Runt domain binding to CBFb; Cerulean-Runt/Venus-CBFb FRET ratio 530/480, 1 h; inhibition, % at 20 µM; 220,000 compounds, 0.46% hits; AID 1496;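 active = inhibition over about 50% at 20 µM in the single-dose screen, limit read from the data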;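 note: 0% = DMSO wells and 100% = excess unlabeled CBFb competitor control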
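Assay system: Cerulean-tagged RUNX1 Runt domain (FRET donor) fusion protein / Amount: 100 nM each of Venus-CBFb and Cerulean-Runt domain / Medium: Tris buffer pH 7.5 with salts and BSA / Also added: Venus-CBFb 100 nM / Schedule: 1 h complex formation plus 1 h compound treatment, room temperature / Signal: FRET fluorescence / Read-out: loss of energy transfer signal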
An asterisk follows results filed as active; i = inactive; ? = inconclusive; · = not tested or not shown; + = active, no number.

SMILES	CaV13 ICDI inh	LANA-H2B inh	RanGTP-Impb inh	Runt-SMMHC FRET	HDAC3 inh	Runt-CBFb FRET
Cc1ccc2nc3c(cc(C(=O)NCC4CCCO4)c(=N)n3CCCOC(C)C)c(=O)n2c1 (stereo not given)	5.2	18.1*	·	41.0	·	11.1
COC(=O)C1=C(C)N(Cc2ccccc2C(F)(F)F)C(=NCc2cc(OC)c(OC)c(OC)c2)NC1c1ccccc1 (stereo not given)	-7.0	·	·	·	·	·
CC(=O)c1cc2ccc(O)cc2oc1=O	33.4*	7.3	148.4*	81.2*	-119.9	9.8
COc1ccc(C(=O)N2CCN(c3nc4cc(C)ccc4cc3C#N)CC2)c(OC)c1	-3.9	i	3.1	9.8	-2.1	7.9
N#CC1=C(N)Oc2cc(N)ccc2C1c1ccsc1 (stereo not given)	-5.1	-3.4	33.2*	23.2	-5.5	22.9
Cc1nc2ccccc2n1CCC(=O)O	-4.2	-4.0	0.4	-4.8	0.2	2.2
O=C(NNc1cc(N2CCOCC2)nc(N2CCOCC2)n1)c1ccc(Cl)c(Cl)c1	-11.2	2.3	134.2*	3.0	-7.1	0.8
N#Cc1cc(Oc2cccc3cccnc23)c(-n2nnc3ccccc32)cc1C#N	-14.4	0.3	21.3*	-62.1	-2.4	-21.1
CC(C)(C)OC(=O)N[C@@H](Cc1ccccc1)c1nnc(S(=O)(=O)Cc2ccccc2)o1	-6.4	0.1	·	3.5	75.5*	-0.8
COc1ccccc1NS(=O)(=O)c1ccc2oc(SCC(C)=O)nc2c1	-3.0	1.1	?	·	42.0*	·
CC(NC(=O)CN1CCN(Cc2cccc(F)c2)CC1)c1ccccc1 (stereo not given)	1.9	2.5	1.0	·	-16.1	·
Cn1cnc([N+](=O)[O-])c1Oc1cccc(O)c1	-4.8	-8.1	-1.1	-2.6	-3.3	1.4
N#Cc1c(-c2cccs2)cc(-c2cccs2)[nH]c1=O	-19.9	7.4	44.7*	80.2*	-9.6	86.3*
COc1ccccc1[C@@H]1C(c2ccccc2)=NN(c2ccc(Br)cc2)[C@H]1C(=O)N1CCOC1=O	-6.7	·	·	·	·	·
O=c1cc(-c2ccccc2Cl)oc2cccc(O)c12	-9.2	5.6	-1.2	-0.5	0.7	-0.9
COC(=O)c1c(NC(=O)C(C)(C)C)sc2c1CCN(Cc1ccccc1)C2	-5.1	0.4	32.4*	·	-2.4	·
CC(=O)CCc1c(C)nc2ccc(C(=O)O)cc2c1Cl	-4.9	3.2	8.1	7.7	-3.2	4.3
CCOCCCNc1nc2nc3ccc(C)cn3c(=O)c2cc1C(=O)NCC1CCCO1 (stereo not given)	+	1.3	-0.9	·	-420.2	·
CCN(CC)c1ccc2c(c1)oc(=O)c1c(Cl)cc(=O)oc12	·	2.2	66.8*	61.6*	-1.1	17.7
COC(=O)C1=CNC=C(C(=O)OC)C1c1ccc(Cl)cc1	-4.6	-1.8	3.7	82.6*	-59.1	38.3
COC(=O)C1=C(C(=O)OC)SC2(S1)C(C(=O)OC)=C(C(=O)OC)SC1=C2c2cccc(C)c2NC1(C)C	-5.5	2.9	-3.0	2.1	-4.2	1.8
CCOC(=O)C1C(=O)CC(C)(O)C(C(=O)OCC)C1c1ccc2c(c1)OCO2 (stereo not given)	-3.1	178.4*	4.3	·	-2.1	·
CCNC(=S)NC(=NCc1cccnc1)Nc1nc(C)cc(C)n1	-2.2	-0.3	19.1*	·	0.6	·
CCn1c(=O)cc(OCC(=O)N2CCN(c3cccc(C(F)(F)F)c3)CC2)c2ccccc21	-4.7	1.6	30.0*	-5.8	12.9	-5.1
CC(C)c1cc(=O)oc2c3c4c(cc12)CCCN4CCC3	·	-3.7	29.0*	-3.4	-32.4	14.5
SMILES	CaV13 ICDI inh	LANA-H2B inh	RanGTP-Impb inh	Runt-SMMHC FRET	HDAC3 inh	Runt-CBFb FRET
Cc1ccc(/C=C2\Oc3cc(OCC(=O)NN)ccc3C2=O)o1	-21.7	4.0	53.8*	·	7.6	·
O=C(COC(=O)CNS(=O)(=O)c1ccc(Br)cc1Cl)Nc1ccc(N2CCOCC2)cc1	-5.5	-8.6	-0.8	·	-2.1	·
O=C(Cc1ccccc1)NCC(=O)OCC(=O)c1cccc([N+](=O)[O-])c1	-4.3	5.9	0.4	3.7	-10.2	1.6
CC(=O)N(C)c1ccc(OCC(O)COc2ccc(N(C)C(C)=O)cc2)cc1	0.3	2.3	2.6	1.6	-2.6	-1.4
CN1CCN(C(=O)c2ccc(-c3cccs3)s2)CC1	-16.8	-4.4	3.3	3.2	-88.0	0.9
Clc1cc2nc3ccccn3c2cc1Cl	-0.9	-2.6	?	-1.1	0.7	-2.1
CCC(CO)[n+]1c(C)cc(/C=C2\Sc3ccccc3N2Cc2ccccc2)cc1C (stereo not given)	0.5	-249.6	·	63.8*	26.3*	42.9
Cc1cccc(N2CCN(C(=O)c3ccc(CS(=O)Cc4ccc(Cl)cc4)o3)CC2)c1C (stereo not given)	-7.7	2.8	3.0	·	5.7	·
N=c1c(C(=O)NCCc2ccccc2)cc2c(=O)n3ccccc3nc2n1Cc1ccco1	-4.4	-0.9	73.7*	·	-5.9	·
Cc1ccc(NC(=O)OCCNC(=O)OC(C)C)cc1	-4.9	3.8	?	-3.0	-2.5	·
O=C(CN1C(=O)CSc2ccccc21)N1CCc2ccccc21	-6.6	-4.1	?	1.8	2.8	1.1
Cc1cc(/C=C2\SC(=S)N(Cc3ccco3)C2=O)c(C)n1-c1ccccc1	-10.1	0.9	21.4*	-106.5	3.7	-18.7
C=CCn1c(SCCC#N)nnc1-c1ccncc1	-6.2	-3.2	-1.5	16.3	1.4	1.3
O=C(CSc1nnc(-c2ccncc2)n1-c1ccccc1)Nc1ccc(C(=O)O)cc1	0.3	-2.1	-4.8	-7.3	3.4	-0.9
CN1CCc2c(OCC(=O)NC3CCCCC3)cccc2C1=O	-1.3	-2.1	-3.4	·	-7.6	·
CCOCCCn1c(=NC(C)=O)c(C#N)cc2c(=O)n3cccc(C)c3nc21	-1.3	10.2	123.4*	88.1*	-325.4	58.7*
CCN(CC)CCCNc1cc(C)c(C#N)c2nc3ccccc3n12	-12.2	·	·	·	·	·
COc1cc(N2CCCC2)c(OC)cc1/C=C(/C#N)c1ccc(Br)cc1	-4.1	-2.3	-15.1	-71.5	1.8	-26.9
O=C(O)[C@@H]1CCCN1C(=O)COc1ccc2c3c(c(=O)oc2c1)CCC3	·	0.2	-1.7	·	-1.0	·
CCN1CCN(C(=O)C2c3cc(OC)c(OC)cc3C(=O)N(C)C2c2ccc(SC)cc2)CC1 (stereo not given)	-4.8	-7.5	0.5	3.1	28.2*	-0.8
Cc1cc(NCCCN2CCOCC2)n2c(nc3ccccc32)c1C#N	-4.3	-2.5	30.0*	36.7	-85.9	19.0
O=c1[nH]c(N/N=C\c2ccc3c(c2)OCO3)nc2ccccc12	-4.4	0.8	16.0*	15.9	4.1	36.6
COc1ccc(C2C(C#N)=C(N)OC(C(C)(C)C)=C2C#N)cc1OC (stereo not given)	·	-1.8	8.2	10.9	-0.7	5.0
C[n+]1cccc2ccc3c(c21)OC(N)=C(C#N)C3c1ccccc1 (stereo not given)	-4.2	3.7	2.5	-0.2	?	-18.9
CCN1CCN(c2cc(=O)n(-c3cc(Cl)ccc3C)c(=O)[nH]2)CC1	-3.8	3.1	72.0*	-1.5	-1.8	0.1

Source: PubChem BioAssay
